Sampled rows, rich in hits. Any-hit rate of the full collection: about 3.9%.
TMEM16A inh: mouse TMEM16A channel inhibition, primary screen | Q8BHY3 | HEK293 TMEM16A/YFP iodide influx fluorescence, ionomycin | normalized B-score (activity score, 25-100; higher = stronger inhibition) at 10 µM | hit rate 1.2% among 310,000 | AID 588511;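 active = ratio plate-corrected score three or more library SD toward inhibition, starting fluorescence score within five deviations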;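 note: score derived from kinetic fluorescence span divided by baseline fluorescence per well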
CRFBP-R2 block: CRF-BP/CRF-R2 complex antagonism; hit rate 0.59% among 350,000; HEK293 CRF-R2/CRF-BP, CRF-induced calcium fluorescence; inhibition, % at 11.8 µM;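 active = inhibition of the ligand-induced calcium signal above about 50% at the single tested concentration, limit read from the data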
TMEM16A act: activates or potentiates the mouse TMEM16A chloride channel. Q8BHY3. HEK293 TMEM16A/YFP-H148Q/I152L, iodide quench fluorescence; stronger effect = lower value. B-score at 10 µM. hit rate 0.3% among 340,000. AID 623877;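 active = fluorescence-ratio B-score plate-corrected deviation score at least 3 library SD below zero, with starting fluorescence score within 5 deviations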;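 note: channel opened by trigger with iodide after compound preincubation; score built on the fluorescence ratio of max minus min over baseline; more negative score means more quench and so TMEM16A activation or potentiation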
CRFR2-BP ag: CRF-BP/CRF-R2 complex agonism; HEK293 CRF-R2/CRF-BP, calcium dye fluorescence (FLIPR); percent of saturating CRF peptide response; activation, % at 13.2 µM; hit rate 0.46% among 350,000; AID 588473;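 active = activation of at least 50%, plus an integration ratio under a set limit after plate pattern correction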;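 note: plate controls were neutral control wells without compound for no effect and CRF at EC100 for full effect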
TAAR1 agonist: human TAAR1 agonism; Q96RJ0; CHO RD-HGA16 TAAR1, Fluo-8 calcium fluorescence; vehicle wells 0%, saturating PEA agonist 100%; activation, % at 3 µM; hit rate 0.99% among 360,000; AID 624467;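 active = activation above the mean activation of all test compounds in the run plus 3 SD, cut at about 38% in these data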
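Signal – calcium-sensitive Fluo-8 signal, excitation 470-495, emission 515-575 nm · System – RD-HGA16 (CHO) cells co-expressing Gα16 and hTAAR1 · Incubation – 17-24 h seeding, 75 min 37 °C dye, 30 min RT · Compound dosing – 3 µM single concentration · Repeats – no replicates (n 1)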
TAAR1 antagonist: antagonists of human TAAR1; inhibition, % at 3 µM; AID 624466; Q96RJ0; hit rate 1.5% among 360,000; CHO RD-HGA16 TAAR1, Fluo-8 calcium fluorescence, antagonist;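 active = inhibition above a per-plate cutoff, the mean inhibition of test compounds on that plate plus 3 SD, cut at about 49% in these data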;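 note: 0% = DMSO plus EC80 beta-PEA response and 100% = DMSO alone without agonist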
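Test system: hTAAR1-expressing CHO RD-HGA16 cells, Gα16-coupled; Probe or stimulus: EC80 β-phenethylamine stimulus; Compound dosing: single nominal final test compound concentration of 3 µM; Timing: 140 s kinetic read after compound, 140 s after agonist; Signal: Fluo-8 calcium-sensitive fluorescence; Measure: % inhibition of agonist calcium response; Controls: DMSO and EC80 PEA controls.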
TMEM16A reconf: TMEM16A (mouse) chloride channel inhibition, re-confirmation; shares compounds with TMEM16A inh; HEK293 TMEM16A/YFP-H148Q, iodide quench fluorescence; ionomycin added to raise cell calcium; inhibition, % at 10 µM; hit rate 39% among 2,300;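 active = mean duplicate percent inhibition, scaled so buffer wells are 0 and the reference blocker 100, over three buffer SD above buffer mean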
TMEM16A Ca cntr: counter-screen for TMEM16A inhibitors: effect on calcium mobilization | shares compounds with TMEM16A inh | TMEM16A/YFP HEK293, Fluo4 calcium mobilization | calcium response (% of ionomycin), % at 10 µM | hit rate 2% among 2,300 | AID 652231;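 active = duplicate-averaged calcium signal over 20% of the ionomycin maximum, relative to buffer baseline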;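 note: each well's signal is peak minus trough fluorescence divided by its pre-addition baseline; 0% = buffer wells and 100% = ionomycin wells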
Parental YFP cnt: acts in parental YFP-HEK293 cells lacking TMEM16A, counter-screen; YFP ratio F(max-min)/F0 at 10 µM; 2,300 tested, under 10 active; shares compounds with TMEM16A inh; AID 652233; iodide YFP quench, ionomycin;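 active = yellow fluorescent protein signal ratio exceeding the buffer control mean by over 5 SD of those controls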;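 note: ratio is mean of duplicate wells from kinetic YFP trace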
ClC-1 rat inh: selectivity of TMEM16A inhibitors: inhibition of rat ClC-1 chloride channel. shares compounds with TMEM16A inh. CHO ClC-1-YFP, iodide influx fluorescence quench; iodide control reads 0, buffer control 100. ratio percent, % at 10 µM. 2,300 tested, under 10 active. AID 652236;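 active = duplicate-mean ratio percent above the mean of iodide-only control wells, which defines zero, plus 5 of their SD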;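 note: higher percent means stronger block of ClC-1 iodide influx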
Target sequence (P35524 whole entry, looked up): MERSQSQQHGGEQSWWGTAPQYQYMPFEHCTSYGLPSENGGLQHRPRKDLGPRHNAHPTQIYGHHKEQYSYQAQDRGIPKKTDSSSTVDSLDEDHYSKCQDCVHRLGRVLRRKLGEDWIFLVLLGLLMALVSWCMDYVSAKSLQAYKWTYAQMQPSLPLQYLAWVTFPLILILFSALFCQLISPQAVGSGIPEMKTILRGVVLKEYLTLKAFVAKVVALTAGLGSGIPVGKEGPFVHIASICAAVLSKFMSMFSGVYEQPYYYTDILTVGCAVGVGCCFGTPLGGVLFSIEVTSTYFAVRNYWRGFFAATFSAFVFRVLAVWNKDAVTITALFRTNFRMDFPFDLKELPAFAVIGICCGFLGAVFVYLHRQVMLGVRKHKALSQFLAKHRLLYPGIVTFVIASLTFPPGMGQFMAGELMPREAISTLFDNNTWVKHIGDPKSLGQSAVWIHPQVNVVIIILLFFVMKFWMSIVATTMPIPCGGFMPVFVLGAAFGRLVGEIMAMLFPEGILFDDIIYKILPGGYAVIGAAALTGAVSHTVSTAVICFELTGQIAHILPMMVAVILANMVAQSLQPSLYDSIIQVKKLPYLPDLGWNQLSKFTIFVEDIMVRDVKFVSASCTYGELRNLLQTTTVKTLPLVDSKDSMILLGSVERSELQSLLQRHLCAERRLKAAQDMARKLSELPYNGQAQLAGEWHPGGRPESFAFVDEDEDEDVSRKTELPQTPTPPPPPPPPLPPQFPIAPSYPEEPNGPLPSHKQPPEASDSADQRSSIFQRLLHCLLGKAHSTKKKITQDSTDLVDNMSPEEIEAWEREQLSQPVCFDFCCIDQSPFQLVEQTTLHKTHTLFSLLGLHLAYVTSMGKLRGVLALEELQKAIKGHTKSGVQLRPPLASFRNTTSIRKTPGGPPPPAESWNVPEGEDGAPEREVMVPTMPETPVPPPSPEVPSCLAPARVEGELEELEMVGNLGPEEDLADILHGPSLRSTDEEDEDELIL
* = called active by the depositor.

How did Cc1onc(-c2ccccc2)c1C(=O)OCC(=O)NC(=O)c1ccccc1 do in these assays?
TMEM16A inh: inactive; CRFBP-R2 block: -10; TMEM16A act: inactive; CRFR2-BP ag: -2; TAAR1 agonist: -1; TAAR1 antagonist: 16

What do the screens show for `C=CCn1c(=O)c(C(=O)Nc2ccc(C)cc2)c(O)c2ccccc21`?
TMEM16A inh: inactive; CRFBP-R2 block: -5; TMEM16A act: inactive; CRFR2-BP ag: 0; TAAR1 agonist: 2; TAAR1 antagonist: -7; TMEM16A reconf: inactive; TMEM16A Ca cntr: inactive; Parental YFP cnt: -1.1; ClC-1 rat inh: -12

Results for CCc1ccccc1NC(=O)COc1ccc(C(=S)N2CCCC2)cc1 ?
TMEM16A inh: inactive; CRFBP-R2 block: 11; TMEM16A act: inactive; CRFR2-BP ag: -1; TAAR1 agonist: 4; TAAR1 antagonist: 9

Results for CC(C)(C)CN1CCC(Oc2cccc(C(=O)NCCCOc3cccnc3)c2)CC1 ?
TMEM16A inh: inactive; CRFBP-R2 block: -13; TMEM16A act: inactive; CRFR2-BP ag: -1; TAAR1 agonist: 3; TAAR1 antagonist: -10

How did O=C(C(=O)N1CCN(c2ccccc2F)CC1)c1ccccc1 do in these assays?
TAAR1 agonist: 2; TAAR1 antagonist: -27

How did CCC(=O)OCCNc1cc(SCCC(=O)OC)c2nonc2c1[N+](=O)[O-] do in these assays?
TMEM16A inh: inactive; CRFBP-R2 block: 11; TMEM16A act: inactive; CRFR2-BP ag: -1; TAAR1 agonist: 1; TAAR1 antagonist: -8

How did COc1ccc(-n2nc(C(=O)NCC(=O)N3CCN(c4ccccn4)CC3)c3ccccc3c2=O)cc1Cl do in these assays?
TMEM16A inh: inactive; CRFBP-R2 block: 5; TMEM16A act: inactive; CRFR2-BP ag: 1; TAAR1 agonist: 4; TAAR1 antagonist: 17

Results for Cc1ccc(C(=O)Nc2c(N)nc(SCC(=O)NCC3CCCO3)[nH]c2=O)cc1 (stereo not given) ?
TMEM16A inh: inactive; CRFBP-R2 block: -13; TMEM16A act: inactive; CRFR2-BP ag: 3; TAAR1 agonist: 1; TAAR1 antagonist: -15

What do the screens show for `O=C(CNC(=O)c1ccc(Br)cc1)NC1=NCCS1`?
TMEM16A inh: 25*; CRFBP-R2 block: -5; TMEM16A act: inactive; CRFR2-BP ag: -1; TAAR1 agonist: 0; TAAR1 antagonist: -14; TMEM16A reconf: inactive; TMEM16A Ca cntr: inactive; Parental YFP cnt: -1.2; ClC-1 rat inh: -5

How did CCN(CC)S(=O)(=O)c1cccc(NC(=O)CSc2nc3ccccc3[nH]2)c1 do in these assays?
TMEM16A inh: 100*; CRFBP-R2 block: -9; TMEM16A act: inactive; CRFR2-BP ag: 1; TAAR1 agonist: 9; TAAR1 antagonist: 19; TMEM16A reconf: 16%*; TMEM16A Ca cntr: inactive; Parental YFP cnt: -0.95; ClC-1 rat inh: -12

Results for Cc1nnc2c3ccccc3c(-c3ccc(O)cc3)nn12 ?
TMEM16A inh: 25*; CRFBP-R2 block: 1; TMEM16A act: inactive; CRFR2-BP ag: 0; TAAR1 agonist: 2; TAAR1 antagonist: -1; TMEM16A reconf: inactive; TMEM16A Ca cntr: inactive; Parental YFP cnt: -1.2; ClC-1 rat inh: -6

What do the screens show for `Cc1cccc(-n2ncc3c2CCCC3NC(=O)CCc2cccnc2)c1C` (stereo not given)?
TMEM16A inh: inactive; CRFBP-R2 block: 8; TMEM16A act: inactive; CRFR2-BP ag: -2; TAAR1 agonist: 1; TAAR1 antagonist: -1

Results for COc1cc(CN2CCC(n3nccc3NC(=O)CCCc3ccccc3)CC2)ccc1F ?
TMEM16A inh: 25*; CRFBP-R2 block: -13; TMEM16A act: inactive; CRFR2-BP ag: 5; TAAR1 agonist: 10; TAAR1 antagonist: 1; TMEM16A reconf: 16%*; TMEM16A Ca cntr: inactive; Parental YFP cnt: -0.89; ClC-1 rat inh: -6

What do the screens show for `COc1cc2ncnc(Nc3ccc4c(c3)OCO4)c2cc1OC`?
TMEM16A inh: inactive; CRFBP-R2 block: 15; TMEM16A act: inactive; CRFR2-BP ag: -4; TAAR1 agonist: 1; TAAR1 antagonist: -10; TMEM16A reconf: inactive; TMEM16A Ca cntr: inactive; Parental YFP cnt: -0.89; ClC-1 rat inh: -4

How did O=C1C2C(c3ccccc3)CC=CC2[C@H](c2ccc(C(F)(F)F)cc2)N1Cc1ccccc1 (stereo not given in full) do in these assays?
TMEM16A inh: 25*; CRFBP-R2 block: -1; TMEM16A act: inactive; CRFR2-BP ag: 1; TAAR1 agonist: -1; TAAR1 antagonist: 1; TMEM16A reconf: inactive; TMEM16A Ca cntr: inactive; Parental YFP cnt: -1.1; ClC-1 rat inh: -10

What do the screens show for `O=C(Cc1ccccc1)Nc1cc(C(=O)c2ccccc2)ccc1N1CCOCC1`?
TMEM16A inh: 100*; CRFBP-R2 block: -39; TMEM16A act: inactive; CRFR2-BP ag: -1; TAAR1 agonist: 9; TAAR1 antagonist: 23; TMEM16A reconf: inactive; TMEM16A Ca cntr: inactive; Parental YFP cnt: -1.3; ClC-1 rat inh: -8

What do the screens show for `CCOC(=O)c1ccc(Nc2nc(-c3cccnc3)nc3ccccc23)cc1`?
TMEM16A inh: 25*; CRFBP-R2 block: -11; TMEM16A act: inactive; CRFR2-BP ag: 1; TAAR1 agonist: 12; TAAR1 antagonist: 56*; TMEM16A reconf: 38%*; TMEM16A Ca cntr: inactive; Parental YFP cnt: -1.2; ClC-1 rat inh: -20

What do the screens show for `CCN(CC)c1ccc(-c2nn3c(-c4ccccc4OC)nnc3s2)cc1`?
TMEM16A inh: 100*; CRFBP-R2 block: 14; TMEM16A act: inactive; CRFR2-BP ag: -4; TMEM16A reconf: inactive; TMEM16A Ca cntr: inactive; Parental YFP cnt: -1.1; ClC-1 rat inh: -2

What do the screens show for `Cc1cc(NCCCn2ccnc2)n2nc(C)c(-c3ccccc3)c2n1`?
TMEM16A inh: inactive; CRFBP-R2 block: -10; TMEM16A act: inactive; CRFR2-BP ag: -6; TAAR1 agonist: 8; TAAR1 antagonist: -19

Bioassay records as filed in PubChem.
